From ChEMBL document CHEMBL2203281, “Microwave assisted synthesis and anti-influenza virus activity of 1-adamantyl substituted N-(1-thia-4-azaspiro[4.5]decan-4-yl)carboxamide derivatives” (Bioorg Med Chem, 2012)

Key:
[1] = tested on: Influenza B virus; experiment: Antiviral activity against Influenza B virus (B/HK/5/72) infected in MDCK cells assessed as virus-induced cytopathic effect after 3 days by microscopic analysis; format: functional, cell-based; settings: B/Hong Kong/05/1972, MDCK, 72 h
Summary of the method: (§1)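 Multicycle CPE reduction assay in 96-well MDCK cells. Cells got serial compound dilutions together with influenza virus at multiplicity of infection 0.0004 PFU per cell, then 72 h at 35 °C. CPE was read by microscopic scoring and then by MTS cell viability.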

[2] = tested on: Influenza B virus; experiment: Antiviral activity against Influenza B virus (B/HK/5/72) infected in MDCK cells assessed as virus-induced cytopathic effect after 3 days by MTS assay; format: functional, cell-based; settings: B/Hong Kong/05/1972, MDCK, 72 h; summary of the method: as §1
[3] = tested on: Influenza A virus; experiment: Antiviral activity against Influenza A virus (A/X-31(H3N2)) infected in MDCK cells assessed as virus-induced cytopathic effect after 3 days by MTS assay; format: functional, organism-based; summary of the method: as §1
[4] = tested on: Influenza A virus; experiment: Antiviral activity against Influenza A virus (A/PR/8/34(H1N1)) infected in MDCK cells assessed as virus-induced cytopathic effect after 3 days by microscopic analysis; format: functional, organism-based, A/Puerto Rico/8/1934(H1N1); summary of the method: as §1
[5] = Cytotoxicity against dog MDCK cells assessed as cell viability by MTS assay; format: cell-based, Canis lupus familiaris
[6] = tested on: Influenza A virus; experiment: Antiviral activity against Influenza A virus (A/PR/8/34(H1N1)) infected in MDCK cells assessed as virus-induced cytopathic effect after 3 days by MTS assay; format: functional, organism-based, A/Puerto Rico/8/1934(H1N1); summary of the method: as §1
[7] = tested on: Influenza A virus; experiment: Antiviral activity against Influenza A virus (A/X-31(H3N2)) infected in MDCK cells assessed as virus-induced cytopathic effect after 3 days by microscopic analysis; format: functional, organism-based; settings: 72 h; summary of the method: as §1
[8] = Cytotoxicity against dog MDCK cells assessed as cell morphology alterations by microscopic analysis; format: cell-based, Canis lupus familiaris
Summary of the method: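 MDCK cells were exposed to serial compound dilutions and kept 72 h at 35 °C alongside the antiviral plates. MCC is the lowest concentration causing a microscopically detectable change in cell morphology.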

[9] = target: Hemagglutinin (Influenza A virus (strain A/X-31 H3N2), UniProt P03438); experiment: Inhibition of hemagglutininin in Influenza A virus (A/X-31(H3N2)) infected in chicken red blood cells assessed as inhibition of hemolysis preincubated for 1 hr prior to addition of red blood cells measured at pH 5.0 by spectrophotometric analysis; format: cell-based
Summary of the method: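 Influenza A/X-31 (H3N2) stock was preincubated with serial compound dilutions for 1 h at 37 °C. Chicken RBC were added for 10 min at 37 °C, then pelleted and resuspended in buffer holding the same compound level. pH was lowered to 5.0 for 25 min at 37 °C, then neutralised. Intact RBC were spun out and supernatant OD540 read. IC50 came from dose-response.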

[10] = Selectivity index, ratio of cytotoxic concentration for dog MDCK cells to EC50 for Influenza A virus (A/X-31(H3N2)); format: toxicity, cell-based; settings: read-out: Ratio EC50
[11] = Influenza A virus, A/Puerto Rico/8/1934(H1N1), MDCK, 72 h

Hemagglutinin, sequence (P03438 whole entry): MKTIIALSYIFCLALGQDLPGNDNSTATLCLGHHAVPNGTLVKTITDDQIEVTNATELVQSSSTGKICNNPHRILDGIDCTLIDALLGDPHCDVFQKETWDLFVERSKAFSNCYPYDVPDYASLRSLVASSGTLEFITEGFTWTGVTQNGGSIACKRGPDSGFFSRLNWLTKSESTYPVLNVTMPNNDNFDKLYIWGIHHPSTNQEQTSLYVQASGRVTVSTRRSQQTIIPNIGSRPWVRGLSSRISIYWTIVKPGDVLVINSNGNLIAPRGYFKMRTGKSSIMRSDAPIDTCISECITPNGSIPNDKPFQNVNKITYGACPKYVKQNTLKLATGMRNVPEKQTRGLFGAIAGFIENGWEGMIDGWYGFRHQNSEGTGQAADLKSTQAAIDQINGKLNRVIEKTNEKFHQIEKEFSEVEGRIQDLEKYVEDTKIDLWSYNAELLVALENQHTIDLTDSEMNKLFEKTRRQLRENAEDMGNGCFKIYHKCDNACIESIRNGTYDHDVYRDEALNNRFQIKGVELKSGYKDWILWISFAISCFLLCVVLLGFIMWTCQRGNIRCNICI

Row | SMILES | EC50 [1] | EC50 [2] | EC50 ([3]; Influenza A virus, MDCK, 72 h) | EC50 [4, 11] | CC50 [5] | EC50 [6, 11] | EC50 [7] | MCC [8] | IC50 [9] | selectivity ratio [10] | EC50 ([3]; mdck) | EC50 ([4]; mdck) | EC50 ([6]; mdck)
1 | NC12CC3CC(CC(C3)C1)C2 [AMANTADINE] | > 500 µM | > 500 µM | 208 µM | 58 µM | > 500 µM | 75 µM | 224 µM | > 500 µM | – | – | – | – | –
2 | CC1SC2(CCC(C(C)(C)C)CC2)N(NC(=O)C23CC4CC(CC(C4)C2)C3)C1=O (stereo not drawn) | > 100 µM | > 100 µM | > 100 µM | > 100 µM | > 100 µM | > 100 µM | > 100 µM | > 100 µM | – | – | – | – | –
3 | CCC1CCC2(CC1)SCC(=O)N2NC(=O)C12CC3CC(CC(C3)C1)C2 (stereo not drawn) | > 100 µM | > 100 µM | 21 µM | > 100 µM | > 100 µM | > 100 µM | > 100 µM | > 100 µM | – | – | – | – | –
4 | CC1CCC2(CC1)SC(C)C(=O)N2NC(=O)C12CC3CC(CC(C3)C1)C2 (stereo not drawn) | > 100 µM | > 100 µM | 1.4 µM | > 100 µM | > 100 µM | > 100 µM | 1.6 µM | > 100 µM | 3.7 µM | > 67 | – | – | –
5 | CC1CCC2(CC1)SCC(=O)N2NC(=O)C12CC3CC(CC(C3)C1)C2 (stereo not drawn) | > 100 µM | > 100 µM | > 100 µM | > 100 µM | > 100 µM | > 100 µM | > 100 µM | > 100 µM | – | – | – | – | –
6 | CC1SC2(CCC(c3ccccc3)CC2)N(NC(=O)C23CC4CC(CC(C4)C2)C3)C1=O (stereo not drawn) | > 100 µM | > 100 µM | > 100 µM | > 100 µM | 42 µM | > 100 µM | > 100 µM | 20 µM | – | – | – | – | –
7 | CCCC1CCC2(CC1)SCC(=O)N2NC(=O)C12CC3CC(CC(C3)C1)C2 (stereo not drawn) | > 100 µM | > 100 µM | 44 µM | > 100 µM | > 100 µM | > 100 µM | > 100 µM | > 100 µM | – | – | – | – | –
8 | Cc1nc2sccn2c1C(=O)NN1C(=O)C(C)SC12CCC(C)CC2 (stereo not drawn) | > 100 µM | > 100 µM | 9 µM | > 100 µM | > 100 µM | > 100 µM | 6.8 µM | > 100 µM | – | – | – | – | –
9 | CC(=O)N[C@H]1[C@H]([C@H](O)[C@H](O)CO)OC(C(=O)O)=C[C@@H]1NC(=N)N [ZANAMIVIR] | 0.072 µM | 0.063 µM | 53 µM | 0.44 µM | > 100 µM | 0.48 µM | 12 µM | > 100 µM | – | – | – | – | –
10 | CC(N)C12CC3CC(CC(C3)C1)C2 (stereo not drawn) [RIMANTADINE] | > 500 µM | > 500 µM | 40 µM | 2.7 µM | 218 µM | 2.5 µM | 45 µM | – | – | – | – | – | –
11 | CC1SC2(CCCCC2)N(NC(=O)C23CC4CC(CC(C4)C2)C3)C1=O (stereo not drawn) | > 100 µM | > 100 µM | > 100 µM | > 100 µM | > 100 µM | > 100 µM | > 100 µM | > 100 µM | – | – | – | – | –
12 | CC(C)(C)C1CCC2(CC1)SCC(=O)N2NC(=O)C12CC3CC(CC(C3)C1)C2 (stereo not drawn) | > 100 µM | > 100 µM | 34 µM | > 100 µM | > 100 µM | 53 µM | > 100 µM | > 20 µM | – | – | – | – | –
13 | NC(=O)c1ncn([C@@H]2O[C@H](CO)[C@@H](O)[C@H]2O)n1 [RIBAVIRIN] | 0.094 µM | 0.14 µM | – | – | > 100 µM | – | – | > 20 µM | – | – | 8.5 µM | 8.9 µM | 8.4 µM
14 | O=C1CSC2(CCC(c3ccccc3)CC2)N1NC(=O)C12CC3CC(CC(C3)C1)C2 (stereo not drawn) | > 100 µM | > 100 µM | > 100 µM | > 100 µM | > 100 µM | > 100 µM | > 100 µM | > 20 µM | – | – | – | – | –
15 | CCCC1CCC2(CC1)SC(C)C(=O)N2NC(=O)C12CC3CC(CC(C3)C1)C2 (stereo not drawn) | > 100 µM | > 100 µM | 23 µM | > 100 µM | > 100 µM | > 100 µM | 29 µM | > 100 µM | – | – | – | – | –
16 | CCC1CCC2(CC1)SC(C)C(=O)N2NC(=O)C12CC3CC(CC(C3)C1)C2 (stereo not drawn) | > 100 µM | > 100 µM | 1.7 µM | > 100 µM | > 100 µM | > 100 µM | 51 µM | > 100 µM | – | – | – | – | –
